High-throughput results from PubChem BioAssay.
Only some compounds are listed: those with a hit (about 3.1% of all), similar ones and a draw of the others.
SENP7 block: inhibitors of human SENP7 protease. AID 434973. 330,000 compounds, 1.5% hits. inhibition, % at 5 µM. recombinant SENP7, Z-RLRGG-aminoluciferin luminescence, 40 min. Q9BQF6;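 active means inhibition above about 50% at the single test dose, limit read from the data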;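 further: plate controls were DMSO with enzyme for no effect and no enzyme buffer wells for full effect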
Target sequence (Q9BQF6 706-1050 limits assumed): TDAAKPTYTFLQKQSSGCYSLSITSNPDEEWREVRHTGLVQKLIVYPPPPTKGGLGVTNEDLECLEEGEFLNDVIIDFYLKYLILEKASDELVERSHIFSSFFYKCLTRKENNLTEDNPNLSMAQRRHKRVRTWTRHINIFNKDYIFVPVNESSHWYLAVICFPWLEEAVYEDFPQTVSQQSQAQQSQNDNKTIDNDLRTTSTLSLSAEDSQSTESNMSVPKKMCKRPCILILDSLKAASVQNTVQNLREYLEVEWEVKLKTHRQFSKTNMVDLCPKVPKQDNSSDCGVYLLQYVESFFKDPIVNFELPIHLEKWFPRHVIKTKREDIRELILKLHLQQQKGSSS
SENP8 block-1: blocks human SENP8 cleavage of Nedd8 substrate; Q96LD8; AID 602440; recombinant SENP8, Nedd8 substrate fluorescence; inhibition, % at 20 µM; 360,000 compounds, 0.64% hits; in the data active means inhibition mostly above about 40%, no sharp cut-off; inactive means mostly below about 27%
Target sequence (Q96LD8 whole entry, looked up): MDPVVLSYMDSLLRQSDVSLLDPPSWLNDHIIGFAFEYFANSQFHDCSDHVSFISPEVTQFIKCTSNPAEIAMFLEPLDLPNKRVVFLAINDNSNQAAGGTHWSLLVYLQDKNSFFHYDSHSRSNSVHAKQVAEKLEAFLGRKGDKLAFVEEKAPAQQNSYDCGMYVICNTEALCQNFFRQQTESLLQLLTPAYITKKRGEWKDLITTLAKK
Apaf-1 inh: human Apaf-1 inhibition; O14727; reconstituted apoptosome caspase-3 activity, DEVD-Rh110 fluorescence; inhibition, % at 20 µM; 330,000 compounds, 0.71% hits; AID 489030; active means inhibition of at least 40% at 20 µM;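 further: plate controls were DMSO wells for no effect and DEVD-CHO caspase inhibitor wells for full effect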
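System – cell-free apoptosome with Apaf-1, procaspase-3 and caspase-9 · Buffer or medium – pH 7.5 Hepes buffer with CHAPS, BSA, DTT · Also added – cytochrome c with DEVD-Rh110 · Times – 30 min compound preincubation, 50 min activation, room temperature · Technique – Rh110 fluorescence intensity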
SENP8 block-2: inhibitors of human SENP8 protease; purified SENP8, Z-RLRGG-aminoluciferin cleavage, luminescence; inhibition, % at 10 µM; 330,000 compounds, 1.2% hits; AID 2540; in the data active means inhibition above about 50%
UBC13 polyUb: human UBC13 polyubiquitination inhibition; inhibition, % at 20 µM; AID 485273; UBC13 polyubiquitin chain formation, TR-FRET; 330,000 compounds, 0.47% hits; P61088; in the data active means inhibition above about 45%, passing the limit was not always enough
SENP6 inh: blocks the human protease SENP6. inhibition, % at 10 µM. Q9GZR1. 330,000 compounds, 1.8% hits. Recombinant SENP6 catalytic domain, aminoluciferin luminescence;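 active means inhibition above about 50% at the single tested dose, limit read from the data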;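 further: plate controls were DMSO wells with enzyme for no effect and DMSO wells lacking enzyme for full effect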
Apaf-1 inh conf2: confirmation of Apaf-1 inhibitors | shares compounds with Apaf-1 inh | 1,800 compounds, 25% hits | inhibition, % at 20 µM | reconstituted apoptosome, caspase-3 DEVD-Rh110 fluorescence | AID 504614;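 active means mean inhibition of at least 40% at 20 µM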;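 further: plate controls were DMSO wells for no effect and DEVD-CHO caspase inhibitor control wells for full effect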
Rh110 quench: counter-screen for Apaf-1 inhibitors: fluorescence interference | shares compounds with Apaf-1 inh | Rh110 fluorescence interference, quenched caspase reaction | activation (fluorescence interference), % at 20 µM | 1,800 tested, under 10 active;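 active means signal rise of 40% or more at 20 µM, treated as a fluorescence artifact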
Fluor interf inh: Apaf-1 inhibitor counter-screen fluorescence artifact | shares compounds with Apaf-1 inh | fluorescence interference counterscreen, Apaf-1 assay format | IC50, µM | 460 tested, under 10 active | AID 588538; call rule not given here
Starred values were filed as active, the others as inactive; i = inactive; · = no result shown.

SMILES	SENP7 block	SENP8 block-1	Apaf-1 inh	SENP8 block-2	UBC13 polyUb	SENP6 inh	Apaf-1 inh conf2	Rh110 quench	others
Cc1sc2ncnc(N3CCC(C(=O)Nc4ccc(Cl)c(Cl)c4)CC3)c2c1C	-4	-74	42*	4	19	-2	31	12
Fc1cccc(Cc2c(-c3ccc(Cl)cc3)nc3ccc(Br)cn23)c1	·	-13	·	·	·	·	·	·
O=C(OCc1ccccc1)N1CCCC2CC1c1ccccc12 (stereo not drawn)	·	-3	·	·	·	·	·	·
Cc1cccc(S(=O)(=O)C(C#N)c2nc3ccccc3nc2N2CCCC2)c1 (stereo not drawn)	22	-402	55*	9	-38	26	20	5
CCOC(=O)C1=C[C@@H](C(C)(C)C)N(S(=O)(=O)c2ccc(C)cc2)[C@H]1c1ccc(Cl)c(Cl)c1	·	7	·	·	·	·	·	·
Cc1noc(C)c1C(=O)N1CCC1(C)C(=O)NS(=O)(=O)c1cccc(F)c1 (stereo not drawn)	·	14	·	·	·	·	·	·
O=C(Nc1cccc(C(F)(F)F)c1)c1ccc2nc(-c3ccco3)c(-c3ccco3)nc2c1	16	-466	66*	15	11	20	44*	2	Fluor interf inh=>100
Cn1c(=O)c(/C=C/c2ccccc2)nc2ccccc21	-2	-378	12	14	14	9	·	·
CC1(C(=O)NCc2ccc(Cl)cc2)CCN1C(=O)Cc1ccc(Cl)cc1Cl (stereo not drawn)	·	-8	·	·	·	·	·	·
CCOc1cc(/C=C/c2nc3cc(C)c(C)cc3s2)ccc1OCC(=O)N1CCOCC1	12	-400	45*	-8	16	13	17	-15
Cc1cc2nc(-c3ccc(SCc4ccc(C(=O)O)cc4)nc3)[nH]c2cc1C	·	-384	·	·	·	·	·	·
O=C1NC(c2ccc(-c3ccccc3[N+](=O)[O-])o2)C(C(=O)c2ccc(F)cc2)C(O)(C(F)(F)F)N1 (stereo not drawn)	10	-3	51*	-3	-23	30	13	9
CCN1/C(=C/C=C/c2sc3ccccc3[n+]2CC)Sc2ccccc21	17	12	90*	31	2	35	51*	16	Fluor interf inh=>100
Cc1ccc2[nH]c(O)c(N=Nc3ccccc3[N+](=O)[O-])c2c1	·	23	·	·	·	·	·	·
CCC(C)NS(=O)(=O)c1ccc(NC(=O)c2cccs2)cc1 (stereo not drawn)	23	-5	4	-1	-1	8	·	·
COc1cccc(-c2ccc(-c3noc(-c4cccs4)n3)c(OC)n2)c1	-3	-464	1	3	7	-23	·	·
Cc1ccc(S(=O)(=O)N(CC(=O)NC2CC3CCC2C3)c2ccccc2)cc1 (stereo not drawn)	·	15	·	·	·	·	·	·
COc1cccc2sc(N(CCN(C)C)C(=O)c3ccc4c(c3)CCCC4)nc12	-10	10	50*	9	-2	-11	18	9
Cc1c2ccccc2nc2c(F)c(NCCO)c(F)c(F)c12	2	-7	54*	-11	-38	2	22	0
Cc1ccc(C)c2[nH]c(=O)c(C(c3nnnn3Cc3ccco3)N3CCc4ccccc4C3)cc12 (stereo not drawn)	19	-141	71*	10	-21	39	22	-3
C#CCOCCOCCOCCNc1nc(N2CCN(C(=O)[C@H]([C@@H](C)CC)n3cc([C@@H](N)CO)nn3)CC2)nc(N2CCN(C(=O)[C@H](CCCCN)n3cc([C@@H](N)CC(C)C)nn3)CC2)n1	-3	·	-1	7	10	-11	·	·
OC[C@@H]1CN(Cc2cccc3ccccc23)C[C@H](n2cnc3c(NCc4ccco4)ncnc32)O1	·	13	·	·	·	·	·	·
CCn1c(=O)cc(SCC(=O)N2CCOCC2)c2ccccc21	0	-23	-13	5	31	9	·	·
CCOC(=O)CNCCC(=O)c1ccc(Br)cc1	9	3	58*	3	2	2	9	1
COCCNC(=O)C1CCCN(C(=O)c2csc3ccccc23)CC1 (stereo not drawn)	·	11	·	·	·	·	·	·
SMILES	SENP7 block	SENP8 block-1	Apaf-1 inh	SENP8 block-2	UBC13 polyUb	SENP6 inh	Apaf-1 inh conf2	Rh110 quench	others
O=C(COc1ccc2c3c(c(=O)oc2c1)CCC3)N1CCN(c2ccc(F)cc2)CC1	1	-26	42*	-4	-1	-13	11	3
O=S(=O)(NCC(c1ccccc1)N1CCNCC1)c1ccc(Cl)cc1 (stereo not drawn)	2	12	43*	-4	23	-1	13	12
CN1CCN(S(=O)(=O)c2cccc(C(=O)Nc3cc(C(F)(F)F)ccc3N3CCCCC3)c2)CC1	13	4	40*	-7	17	-2	23	8
C[C@H](O)[C@@H]1C(=O)N2CCc3c([nH]c4ccccc34)[C@@H]2C[C@@H]1N(C)Cc1ccc2c(c1)OCO2	·	-94	·	·	·	·	·	·
COc1ccc(Br)cc1CNc1ccc(O)cc1	58*	61*	95*	-6	4	6	19	5
Cc1c(C(=O)NCc2ccc3c(c2)OCCO3)sc(=O)n1Cc1cccc(C(F)(F)F)c1	·	6	·	·	·	·	·	·
CCCCCCSc1ccc(-c2nc3cnccn3c2NCCCC)cc1	1	i	56*	-7	37	-3	30	23
Cc1ccc(OC2CCN(C(=O)[C@H]3O[C@@H](n4ccc(N)nc4=O)[C@H](O)[C@@H]3O)CC2)cc1	·	8	·	·	·	·	·	·
O=C(CC1CC2CCC1C2)N1CCN(S(=O)(=O)c2ccc(F)cc2)CC1 (stereo not drawn)	·	16	·	·	·	·	·	·
O=C(NNc1cc(N2CCOCC2)nc(N2CCOCC2)n1)c1ccc(Cl)cc1Cl	13	5	47*	2	-7	12	21	-5
COc1ccc(CN2CCC[C@]3(N[C@H](c4ccccc4)[C@@H]4C(=O)N(Cc5ccccc5)C(=O)[C@@H]43)C2=O)cc1	·	8	·	·	·	·	·	·
Cc1noc(/C=C/c2ccccn2)c1[N+](=O)[O-]	-2	0	-3	-4	9	10	·	·
CC(=O)N1CCN(C(=S)Nc2ccc(SC(F)F)cc2)CC1	7	7	96*	-7	-8	-18	14	11
O=C(NCc1ccco1)Nc1ccc2nsnc2c1	-2	-421	59*	-7	9	-15	4	4
CCCCc1c(C)c(C#N)c2[nH]c3ccccc3n2c1=O	32	-413	45*	22	-9	14	50*	7	Fluor interf inh=>100
CC(=O)Nc1ccc(C(=O)N2CCOCC2c2cc(C(=O)NCc3ccccc3)no2)cc1 (stereo not drawn)	·	19	·	·	·	·	·	·
CC(C)(C)C(=O)Nc1cccc(C(=O)c2cccc(NC(=O)C(C)(C)C)c2)c1	11	24	0	-12	-4	-6	·	·
COCCCNC(=O)c1c(N)n(-c2cccc(S(N)(=O)=O)c2)c2nc3ccccc3nc12	1	-482	43*	1	4	6	28	1
